pIC50: −log10 of the molar value.
How the values were obtained:
[1] = molecular target: Histone deacetylase; experiment: Inhibition of HDAC in human HeLa cells nuclear extract using Fluor de lys as substrate after 15 mins by fluorometric analysis; assay type: cell-based
[2] = tested on: A549; experiment: Antiproliferative activity against human A549 cells assessed as cell viability after 72 hrs by CellTitre-Glo luminescent assay; assay type: functional, cell-based
[3] = Antiproliferative activity against human HCT116 cells assessed as cell viability after 72 hrs by CellTitre-Glo luminescent assay; assay type: functional, cell-based, HCT-116
[4] = tested on: K562; experiment: Antiproliferative activity against human K562 cells assessed as cell viability after 72 hrs by CellTitre-Glo luminescent assay; assay type: functional, cell-based
[5] = molecular target: T1, CYP1A2 (Homo sapiens, UniProt P05177); experiment: Inhibition of human CYP1A2 using 3-cyano-7-ethoxycoumarin as substrate at 10 uM after 15 mins by fluorimetric analysis; assay type: ADME; settings: probe 3-cyano-7-ethoxycoumarin
T1 sequence (P05177 whole entry): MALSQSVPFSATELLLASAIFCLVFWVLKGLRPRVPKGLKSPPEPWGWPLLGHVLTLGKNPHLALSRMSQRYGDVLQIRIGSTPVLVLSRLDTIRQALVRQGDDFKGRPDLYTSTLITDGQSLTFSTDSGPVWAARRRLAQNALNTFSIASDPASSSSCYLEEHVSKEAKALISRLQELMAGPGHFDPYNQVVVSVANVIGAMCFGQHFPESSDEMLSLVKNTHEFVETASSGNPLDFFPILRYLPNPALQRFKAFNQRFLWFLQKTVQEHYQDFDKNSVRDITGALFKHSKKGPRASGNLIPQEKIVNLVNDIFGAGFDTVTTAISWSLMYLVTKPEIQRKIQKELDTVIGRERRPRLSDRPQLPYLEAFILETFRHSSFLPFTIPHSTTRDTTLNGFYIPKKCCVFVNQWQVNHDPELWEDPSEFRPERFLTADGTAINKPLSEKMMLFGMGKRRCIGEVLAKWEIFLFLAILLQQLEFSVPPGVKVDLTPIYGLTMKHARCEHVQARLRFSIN
How it was run: (§1)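 Test compounds at 10 µM in potassium phosphate buffer pH 7.4 with NADPH regenerating system (final 1.3 mM NADP⁺, 3.3 mM glucose 6-phosphate, 0.4 U/ml G6PDH); reaction started at 37 °C by adding Supersomes isoenzyme plus substrate. Enzyme and substrate amounts: CYP1A2 0.5 pmol, 5 µM CEC; CYP2C19 0.5 pmol, 25 µM CEC; CYP3A4 1 pmol, 50 µM BFC; CYP2D6 1.5 pmol, 1.5 µM AMMC. Stopped with acetonitrile/Tris base; fluorescence read; % inhibition versus enzyme without inhibitor; n≥2, mean.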

[6] = molecular target: CYP2C19 (Homo sapiens, UniProt P33261); experiment: Inhibition of human CYP2C19 using 3-cyano-7-ethoxycoumarin as substrate at 10 uM after 30 mins by fluorimetric analysis; assay type: ADME; settings: probe 3-cyano-7-ethoxycoumarin; how it was run: as §1
[7] = Metabolic stability in human liver microsomes assessed as compound remaining at 1 uM preincubated for 10 mins measured after 30 mins by LC-MS/MS analysis; assay type: ADME; settings: liver microsomes, read-out: Stability
How it was run: (§2)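 Compound at 1 µM pre-incubated 10 min at 37 °C in potassium phosphate buffer pH 7.4 with 0.5 mg/mL mouse or human hepatic microsomes. Parent quantified by LC-MS/MS (ESI+, MRM, verapamil internal standard). % remaining = peak area at 30 min / area at 0 min × 100; n≥2, mean.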

[8] = Solubility of the compound at pH 4.5; assay type: physicochemical; settings: buffer
[9] = Metabolic stability in mouse liver microsomes assessed as compound remaining at 1 uM preincubated for 10 mins measured after 30 mins by LC-MS/MS analysis; assay type: ADME; settings: liver microsomes, read-out: Stability; how it was run: as §2
[10] = molecular target: CYP3A4 (Homo sapiens, UniProt P08684); experiment: Inhibition of human CYP3A4 using 7-benzyloxy-4-(trifluoromethyl)-coumarin as substrate at 10 uM after 30 mins by fluorimetric analysis; assay type: ADME; settings: probe 7-benzyloxy-4-(trifluoromethyl)-coumarin; how it was run: as §1
[11] = molecular target: CYP2D6 (Homo sapiens, UniProt P10635); experiment: Inhibition of human CYP2D6 using 3-[2-(N,N-diethyl-N-methylamino)ethyl]-7-methoxy-4-methylcoumarin as substrate at 10 uM after 30 mins by fluorimetric analysis; assay type: ADME; how it was run: as §1
Chain of CYP2D6 (P10635 whole entry): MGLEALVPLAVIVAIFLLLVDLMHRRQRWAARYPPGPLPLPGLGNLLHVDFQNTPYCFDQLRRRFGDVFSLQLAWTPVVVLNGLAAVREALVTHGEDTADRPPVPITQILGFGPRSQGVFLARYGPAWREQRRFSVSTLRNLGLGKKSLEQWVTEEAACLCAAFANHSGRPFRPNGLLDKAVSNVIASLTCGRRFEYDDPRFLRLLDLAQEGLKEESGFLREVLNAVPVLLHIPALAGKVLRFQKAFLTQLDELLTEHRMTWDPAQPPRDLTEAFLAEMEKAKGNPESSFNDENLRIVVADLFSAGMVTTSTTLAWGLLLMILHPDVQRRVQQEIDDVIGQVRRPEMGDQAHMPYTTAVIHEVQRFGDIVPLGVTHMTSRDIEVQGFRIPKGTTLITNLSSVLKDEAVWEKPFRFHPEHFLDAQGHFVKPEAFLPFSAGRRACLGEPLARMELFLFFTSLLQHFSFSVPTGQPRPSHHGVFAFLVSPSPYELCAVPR

Chain of CYP2C19 (P33261 whole entry): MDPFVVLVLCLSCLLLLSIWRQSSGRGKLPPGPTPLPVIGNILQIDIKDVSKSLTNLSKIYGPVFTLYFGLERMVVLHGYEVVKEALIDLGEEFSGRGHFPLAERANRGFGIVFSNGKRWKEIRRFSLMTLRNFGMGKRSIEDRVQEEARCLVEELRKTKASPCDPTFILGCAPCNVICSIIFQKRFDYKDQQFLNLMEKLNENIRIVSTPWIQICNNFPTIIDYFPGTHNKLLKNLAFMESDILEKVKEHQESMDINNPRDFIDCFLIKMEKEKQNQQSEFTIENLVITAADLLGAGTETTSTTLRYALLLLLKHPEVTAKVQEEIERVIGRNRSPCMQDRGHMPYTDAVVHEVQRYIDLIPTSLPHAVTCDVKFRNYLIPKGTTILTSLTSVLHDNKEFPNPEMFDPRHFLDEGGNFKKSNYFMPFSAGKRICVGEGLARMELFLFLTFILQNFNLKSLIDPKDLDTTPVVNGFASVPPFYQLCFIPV
Chain of CYP3A4 (P08684 whole entry): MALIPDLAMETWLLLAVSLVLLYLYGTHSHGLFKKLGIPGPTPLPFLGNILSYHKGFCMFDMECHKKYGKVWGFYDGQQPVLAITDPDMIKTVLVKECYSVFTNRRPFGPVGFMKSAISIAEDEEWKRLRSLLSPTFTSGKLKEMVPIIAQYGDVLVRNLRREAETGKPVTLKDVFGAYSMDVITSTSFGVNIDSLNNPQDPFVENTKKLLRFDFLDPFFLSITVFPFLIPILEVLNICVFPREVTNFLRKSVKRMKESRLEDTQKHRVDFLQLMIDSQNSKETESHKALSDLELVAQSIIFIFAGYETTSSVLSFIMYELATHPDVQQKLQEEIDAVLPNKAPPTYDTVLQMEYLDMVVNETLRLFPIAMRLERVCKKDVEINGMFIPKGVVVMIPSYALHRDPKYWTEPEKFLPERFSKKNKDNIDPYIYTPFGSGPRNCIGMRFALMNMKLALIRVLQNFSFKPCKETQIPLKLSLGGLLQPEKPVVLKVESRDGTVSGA

Row | Compound | IC50 [1] [nM] | pIC50 ([2]; Homo sapiens, A549, 72 h) | pIC50 ([3]; Homo sapiens, HCT-116, 72 h) | pIC50 ([4]; Homo sapiens, K562, 72 h) | inhibition at 0.25 h, 10 µM [5] [%] | inhibition at 0.5 h, 10 µM [6] [%] | remaining at 0.5 h, 1 µM [7] [%] | solubility [8] [µM] | remaining at 0.5 h, 1 µM [9] [%] | inhibition at 0.5 h, 10 µM [10] [%] | inhibition at 0.5 h, 10 µM [11] [%] | pIC50 ([2]; a549) | pIC50 ([3]; hct-116) | pIC50 ([4]; k562)
1 | CN1CC2(CC(=O)c3cc(/C=C/C(=O)NO)ccc3O2)C1 | 168 | 6.37 | 6.75 | 6.77 |  |  |  |  |  |  |  |  |  | 
2 | O=C(/C=C/c1ccc2c(c1)C(=O)CC1(CCN(Cc3ccc(F)cc3)C1)O2)NO (centres undefined) | 196 | 6.19 | 6.75 | 6.55 |  |  |  |  |  |  |  |  |  | 
3 | O=C(/C=C/c1ccc2c(c1)C(=O)CC1(CN(Cc3ccc(F)cc3)C1)O2)NO | 130 | 6.16 | 6.72 | 6.52 |  |  |  |  |  |  |  |  |  | 
4 | O=C(/C=C/c1ccc2c(c1)C(=O)CC1(CN(Cc3ccccc3)C1)O2)NO | 67 | 6.61 | 7.12 | 6.76 | 5 | 40 | 44 | > 500 | 44 | 53 | 64 |  |  | 
5 | CCOC(=O)N1CC2(CC(=O)c3cc(/C=C/C(=O)NO)ccc3O2)C1 | 286 | 5.31 | 5.91 | 5.73 |  |  |  |  |  |  |  |  |  | 
6 | O=C(/C=C/c1ccc2c(c1)C(=O)CC1(CN(C(=O)c3ccccc3)C1)O2)NO | 81 | 5.88 | 6.53 | 6.42 |  |  |  |  |  |  |  |  |  | 
7 | O=C(/C=C/c1ccc2c(c1)C(=O)CC1(CN(CCc3ccccc3)C1)O2)NO | 219 | 6.05 | 6.66 | 6.60 |  |  |  |  |  |  |  |  |  | 
8 | CC(=O)N1CC2(CC(=O)c3cc(/C=C/C(=O)NO)ccc3O2)C1 | 485 | 4.32 | 4.98 | 4.82 |  |  |  |  |  |  |  |  |  | 
9 | O=C(/C=C/c1ccc2c(c1)C(=O)CC1(CNC1)O2)NO | 228 | 5.07 | 5.43 | 5.59 |  |  |  |  |  |  |  |  |  | 
10 | Cn1cc(CN2CC3(CC(=O)c4cc(/C=C/C(=O)NO)ccc4O3)C2)c2ccccc21 | 62 | 6.62 | 7.11 | 7.34 | 8 | 68 | 51 | > 500 | 27 | 84 | 74 |  |  | 
11 | O=C(/C=C/c1ccc2c(c1)C(=O)CC1(CCCN(CCc3ccccc3)C1)O2)NO (racemic) | 1 | 6.80 | 7.28 | 6.97 |  |  | 16 |  | 19 |  |  |  |  | 
12 | O=C(/C=C/c1ccc2c(c1)C(=O)CC1(CCCN(C(=O)c3ccccc3)CC1)O2)NO (racemic) | 110 | 5.42 | 6.21 | 5.95 |  |  |  |  |  |  |  |  |  | 
13 | Cn1cc(CN2CCCC3(CC(=O)c4cc(/C=C/C(=O)NO)ccc4O3)C2)c2ccccc21 (racemic) | 183 | 6.37 | 7.11 | 6.83 |  |  | 19 |  | 23 |  |  |  |  | 
14 | Cn1cc(CN2CCCC3(CC2)CC(=O)c2cc(/C=C/C(=O)NO)ccc2O3)c2ccccc21 (racemic) | 114 | 6.59 | 7.22 | 7.34 |  |  | < 30 |  | 19 |  |  |  |  | 
15 | O=C(/C=C/c1ccc2c(c1)C(=O)CC1(CCCN(Cc3ccccc3)C1)O2)NO (racemic) | 56 | 6.08 | 6.41 | 6.37 |  |  |  |  |  |  |  |  |  | 
16 | O=C(/C=C/c1ccc2c(c1)C(=O)CC1(CCCN(C(=O)c3ccccc3)C1)O2)NO (racemic) | 165 | 5.38 | 5.88 | 5.70 |  |  |  |  |  |  |  |  |  | 
17 | O=C(/C=C/c1ccc2c(c1)C(=O)CC1(CCCN(Cc3ccc(F)cc3)C1)O2)NO (racemic) | 34 | 5.94 | 6.43 | 6.26 |  |  |  |  |  |  |  |  |  | 

Row | Compound | IC50 [1] [nM] | pIC50 ([2]; Homo sapiens, A549, 72 h) | pIC50 ([3]; Homo sapiens, HCT-116, 72 h) | pIC50 ([4]; Homo sapiens, K562, 72 h) | inhibition at 0.25 h, 10 µM [5] [%] | inhibition at 0.5 h, 10 µM [6] [%] | remaining at 0.5 h, 1 µM [7] [%] | solubility [8] [µM] | remaining at 0.5 h, 1 µM [9] [%] | inhibition at 0.5 h, 10 µM [10] [%] | inhibition at 0.5 h, 10 µM [11] [%] | pIC50 ([2]; a549) | pIC50 ([3]; hct-116) | pIC50 ([4]; k562)
18 | CC(=O)N1CCCC2(CC(=O)c3cc(/C=C/C(=O)NO)ccc3O2)C1 (racemic) | 207 | 4.84 | 5.49 | 5.25 |  |  |  |  |  |  |  |  |  | 
19 | CCOC(=O)N1CCC2(CC(=O)c3cc(/C=C/C(=O)NO)ccc3O2)C1 (racemic) | 150 | 6.08 | 6.45 | 6.14 |  |  |  |  |  |  |  |  |  | 
20 | O=C(/C=C/c1ccc2c(c1)C(=O)CC1(CCN(C(=O)c3ccccc3)C1)O2)NO (racemic) | 187 | 5.68 | 6.29 | 6.27 |  |  |  |  |  |  |  |  |  | 
21 | O=C(/C=C/c1ccc2c(c1)C(=O)CC1(CCNC1)O2)NO (racemic) | 131 | 5.63 | 5.64 | 5.38 |  |  |  |  |  |  |  |  |  | 
22 | O=C(/C=C/c1ccc2c(c1)C(=O)CC1(CCCNC1)O2)NO (racemic) | 136 | 6.15 | 6.64 | 6.26 |  |  |  |  |  |  |  |  |  | 
23 | Cn1cc(CN2CCC3(CC(=O)c4cc(/C=C/C(=O)NO)ccc4O3)C2)c2ccccc21 (racemic) | 85 | 6.74 | 7.33 | 7.29 |  |  | 16 |  | 8 |  |  |  |  | 
24 | CN1CCC2(CC(=O)c3cc(/C=C/C(=O)NO)ccc3O2)C1 (racemic) | 119 | 6.45 | 6.84 | 6.70 |  |  |  |  |  |  |  |  |  | 
25 | CCOC(=O)N1CCCC2(CC(=O)c3cc(/C=C/C(=O)NO)ccc3O2)C1 (racemic) | 232 | 5.64 | 6.17 | 6.03 |  |  |  |  |  |  |  |  |  | 
26 | CC(=O)N1CCCC2(CC1)CC(=O)c1cc(/C=C/C(=O)NO)ccc1O2 (racemic) | 323 | 4.70 | 5.45 | 5.29 |  |  |  |  |  |  |  |  |  | 
27 | O=C(/C=C/c1ccc2c(c1)C(=O)CC1(CCN(CCc3ccccc3)C1)O2)NO (racemic) | 27 | 6.57 | 7.37 | 6.99 | 5 | 59 | 31 | > 500 | 31 | 64 | 41 |  |  | 
28 | CC(=O)N1CCC2(CC(=O)c3cc(/C=C/C(=O)NO)ccc3O2)C1 (racemic) | 955 | < 4.30 | < 4.30 | < 4.30 |  |  |  |  |  |  |  |  |  | 
29 | O=C(/C=C/c1ccc2c(c1)C(=O)CC1(CCCN(Cc3ccc(F)cc3)CC1)O2)NO (racemic) | 149 | 6.48 | 7.20 | 6.84 |  |  | 11 |  | 25 |  |  |  |  | 
30 | O=C(/C=C/c1ccc2c(c1)C(=O)CC1(CCCNCC1)O2)NO (racemic) | 134 | 5.51 | 5.97 | 5.22 |  |  |  |  |  |  |  |  |  | 
31 | CCOC(=O)N1CCCC2(CC1)CC(=O)c1cc(/C=C/C(=O)NO)ccc1O2 (racemic) | 300 | 5.24 | 6.00 | 5.78 |  |  |  |  |  |  |  |  |  | 
32 | O=C(/C=C/c1ccc2c(c1)C(=O)CC1(CCCN(Cc3ccccc3)C1)O2)NO (single isomer, unassigned; (-)) | 84 |  |  |  |  |  |  |  |  |  |  | 5.97 | 6.49 | 6.36
33 | O=C(/C=C/c1ccc2c(c1)C(=O)CC1(CCCN(Cc3ccccc3)C1)O2)NO (stereo in doubt; 33j) | 143 |  |  |  |  |  |  |  |  |  |  | 5.84 | 6.35 | 6.28
34 | O=C(CCCCCCC(=O)Nc1ccccc1)NO [VORINOSTAT] |  |  |  |  | 25 | 69 | 93 |  | 82 | 35 | 25 |  |  | 
